Laboratory results reported in paper PMC2818757 (Peptides, 2009).
Ends that are not written are not given here.

Legend:
NCI-H69 cells = test: Phospholipase C / [3H]IP stimulation in SCLC cells NCI-H69; type: cell-based, human; settings: 0.1 uM peptide alone, 37C, 60 min, mean ± SEM, at least 4 experiments
NCI-H209 cells = test: Phospholipase C / [3H]IP stimulation in SCLC cells NCI-H209; type: cell-based, human; settings: 0.1 uM peptide alone, 37C, 60 min, mean ± SEM, at least 4 experiments
NCI-N592 cells = test: Phospholipase C / [3H]IP stimulation in SCLC cells NCI-N592; type: cell-based, human; settings: 0.1 uM peptide alone, 37C, 60 min, mean ± SEM, at least 4 experiments
Procedure, shortened: (§1)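 SCLC suspension cells (1 × 10^6 cells/ml) were labelled 24 h at 37C with myo-[2-3H]inositol in RPMI with 2% FBS. Cells were washed, held 10 min in PBS pH 7.0 with 20 mM LiCl, then resuspended in HEPES pH 7.4 buffer with LiCl, EGTA, glucose and BSA. Peptide exposure was 60 min at 37C, stopped with ice-cold HCl/methanol. Total [3H]IP was eluted from anion-exchange resin and counted by scintillation; values are expressed as experimental/control.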

NCI-N417 cells = test: Phospholipase C / [3H]IP stimulation in SCLC cells NCI-N417; type: cell-based, human; settings: 0.1 uM peptide alone, 37C, 60 min, mean ± SEM, at least 4 experiments
Procedure, shortened: as §1

Antiserum 8684 = test: GRP18-27gly #8684 RIA cross-reactivity; type: binding, rabbit; settings: 125I-labeled GRP-gly tracer; GRP18-27gly standard

Molecule | Phospholipase C activity, Experimental/control (NCI-H69 cells) | Phospholipase C activity, Experimental/control (NCI-H209 cells) | Phospholipase C activity, Experimental/control (NCI-N592 cells) | Phospholipase C activity, Experimental/control (NCI-N417 cells) | cross-reactivity with antiserum 8684 (Antiserum 8684)
CSCC[C@H](NC(=O)[C@H](CC(C)C)NC(=O)[C@H](Cc1c[nH]cn1)NC(=O)CNC(=O)[C@@H](NC(=O)[C@H](C)NC(=O)[C@H](Cc1c[nH]c2ccccc12)NC(=O)[C@H](Cc1c[nH]cn1)NC(=O)[C@H](CC(N)=O)NC(=O)CNC(=O)[C@H](CCCNC(=N)N)NC(=O)[C@@H]1CCCN1C(=O)[C@H](Cc1ccc(O)cc1)NC(=O)[C@H](CCSC)NC(=O)[C@H](CCCCN)NC(=O)[C@@H](NC(=O)[C@H](CC(C)C)NC(=O)[C@@H](NC(=O)[C@@H](NC(=O)CNC(=O)CNC(=O)CNC(=O)[C@H](C)NC(=O)[C@@H]1CCCN1C(=O)[C@H](CC(C)C)NC(=O)[C@@H]1CCCN1C(=O)[C@@H](N)C(C)C)[C@@H](C)O)C(C)C)[C@@H](C)O)C(C)C)C(N)=O [GRP, gastrin releasing peptide] | 1.23±0.07 | 1.11±0.04 | 1.03±0.04 | 1.03±0.01 | 
GRP1-27: amidated form of gastrin releasing peptide 1-27 (VPLPAGGGTVLTKMYPRGNHWAVGHLM-NH2; UniProt P07492 24-50, looked up) |  |  |  |  | 60%
GRP18-27: amidated GRP18-27; differs from bombesin by a Gln to His substitution at position 20 |  |  |  |  | 60%
[D-Phe^6, β-Ala^11, Phe^13, Nle^14] Bn(6-14) | 1.31±0.04 | 1.17±0.03 | 1.05±0.04 | 3.14±0.34 | 
bombesin |  |  |  |  | less than 1%
